APJ antagonist: blocks the human apelin receptor APJ; P35414; CHO-K1 APJ beta-arrestin complementation, luminescence; inhibition, % at 20 µM; 0.32% of 330,000 active;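 active = inhibition above about 40% at 20 µM, limit read from the data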;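 also: cells challenged with 10 nM apelin-13 agonist together with compound; plate controls were apelin-13 plus DMSO wells for no effect and DMSO wells lacking apelin-13 for full effect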
CCR6 antagonist: antagonists of human CCR6 receptor | 0.49% of 340,000 active | AID 493098 | P51684 | CHO-K1 CCR6 PathHunter beta-arrestin, luminescence, CCL20-stimulated | inhibition, % at 20 µM;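 active = compounds whose inhibition of the agonist-driven luminescence signal at 20 µM reaches about 50%, limit read from the data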;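 also: cells stimulated with CCL20 at 14 nM final; plate controls were DMSO with CCL20 for no effect and DMSO without agonist for full effect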
EBI2 antag: blocks human EBI2 receptor beta-arrestin signaling; P32249; EBI2 beta-arrestin recruitment, luminescence, 7a,25-OHC stimulated; inhibition, % at 5 µM; 0.81% of 360,000 active; AID 651636; in the data active = inhibition above about 38%;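 also: enzyme fragment complementation signal reports receptor beta-arrestin coupling in cells; 0% = agonist plus DMSO wells and 100% = wells without agonist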
Target sequence (P32249 whole entry, looked up, the tested form may be a part): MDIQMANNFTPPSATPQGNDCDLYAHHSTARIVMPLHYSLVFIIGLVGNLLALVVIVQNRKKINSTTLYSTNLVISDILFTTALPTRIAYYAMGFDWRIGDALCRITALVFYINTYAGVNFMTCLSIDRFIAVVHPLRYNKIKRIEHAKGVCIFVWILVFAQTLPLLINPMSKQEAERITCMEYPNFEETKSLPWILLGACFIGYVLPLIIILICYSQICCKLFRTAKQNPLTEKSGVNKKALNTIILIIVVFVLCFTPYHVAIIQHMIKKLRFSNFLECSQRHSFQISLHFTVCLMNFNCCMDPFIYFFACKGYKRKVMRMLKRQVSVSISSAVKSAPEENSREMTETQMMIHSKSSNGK
H9c2 TAG inh: triacylglycerol accumulation inhibition; inhibition, % at 12.5 µM; AID 651582; 0.66% of 230,000 active; H9c2 cells, Nile Red lipid (TAG) fluorescence; cells loaded with 200 µM oleic acid;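 active = pattern-corrected inhibition of lipid staining of at least 50% with the nuclear-stain viability signal not falling by more than 50%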;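 also: 0% = DMSO wells and 100% = triacsin C control wells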
APJ ag: APJ receptor agonism | P35414 | CHO-K1 APJ PathHunter beta-arrestin, luminescence; 0% DMSO wells, 100% apelin | activation, % at 20 µM | 0.11% of 330,000 active | AID 2520;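 active = activation more than six SD over the plate average, tested at 20 µM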;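 also: 0% = DMSO alone and 100% = apelin-13 at 10 nM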
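assay system = CHO-K1 APJ beta-arrestin complementation cell line | input = cell density 1000 per well | dosing = compound 20 µM once, DMSO 1% | timing = compound 90 min 25 °C, reagent 1 h | measured by = luminescence from split beta-galactosidase complementation, Galacton Star/Emerald II substrate | read-out basis = APJ agonist activity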
CXCR6 inh: CXCR6 (human) receptor inhibition. 0.36% of 360,000 active. CHO-K1 PathHunter CXCR6 beta-arrestin, luminescence. inhibition, % at 20 µM. AID 602244; in the data active = inhibition above about 34%, passing the limit was not always enough;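 also: antagonist mode with CXCL16 agonist at 10 nM final; 0% = 10 nM CXCL16 with DMSO and 100% = unstimulated wells without agonist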
CXCR6 antag conf: CXCR6 antagonism confirmation, single concentration; shares compounds with CXCR6 inh; CHO-K1 CXCR6 PathHunter beta-arrestin, luminescence; inhibition, % at 20 µM; 65% of 700 active; AID 602409;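 active = mean inhibition over four retests above 40%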;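 also: receptor stimulated with 10 nM CXCL16 agonist; beta-galactosidase fragment complementation upon beta-arrestin recruitment to receptor; plate controls were CXCL16 plus DMSO for no effect and DMSO without CXCL16 for full effect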
EBI2 antag conf: confirmation of human EBI2 receptor antagonists | AID 651997 | shares compounds with EBI2 antag | EBI2 beta-arrestin luminescence, 7a,25-OHC antagonism | inhibition, % at 5 µM | 29% of 2,400 active;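 active = inhibition of at least 50%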
EBI2 ag: EBI2 agonism counter-screen; shares compounds with EBI2 antag; AID 652000; 2,400 tested, under 10 active; activation, % at 5 µM; EBI2-expressing cells, agonist mode, luminescence, 60 min; 0% vehicle, 100% 7α,25-dihydroxycholesterol control;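 active = activation of at least 50%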
bGal counter: inhibits E. coli beta-galactosidase, counter-screen for EBI2 antagonists | shares compounds with EBI2 antag | purified beta-galactosidase, luminescent Galacton Star, 15 min | inhibition, % at 5 µM | 1% of 2,400 active | AID 652176;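 active = replicate-average signal at least 3 plate SD below neutral wells, shown as high inhibition, flagging enzyme-inhibiting false positives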;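 also: 0% = DMSO wells with enzyme and 100% = wells lacking enzyme; higher means stronger loss of beta-gal luminescence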
* marks the source's active call; other numbers are inactive results. Hits are enriched below; roughly 1.9% of the tested compounds scored in any of these assays.

`Cc1ccc2c(C)ccc(O)c2n1` gave APJ antagonist 35, CCR6 antagonist 83*, EBI2 antag -11, H9c2 TAG inh 6, APJ ag -6, CXCR6 inh 65* and CXCR6 antag conf 76*.
`COc1cc(/C=C(\C#N)c2nc3ccccc3o2)ccc1O` gave APJ antagonist 32, CCR6 antagonist 55*, EBI2 antag 7, H9c2 TAG inh 0, APJ ag -8, CXCR6 inh 49* and CXCR6 antag conf 43*.
`COc1ccc(N2CCN(S(=O)(=O)c3ccc4c(c3)OCCO4)CC2)cc1` gave APJ antagonist 5, CCR6 antagonist -11, EBI2 antag 0, H9c2 TAG inh -5, APJ ag -5 and CXCR6 inh -3.
For Cc1ccc(NC(=S)NNc2ncc(C(F)(F)F)cc2Cl)cc1 the results were APJ antagonist -18, CCR6 antagonist 90*, EBI2 antag 42*, APJ ag -2, CXCR6 inh 78*, CXCR6 antag conf 58*, EBI2 antag conf 33, EBI2 ag -1 and bGal counter 15.
Screening CCC(CC)C(=O)N(C)c1c(C)nc2c(OCc3ccc(Cl)cc3Cl)cccn12 returned EBI2 antag 47*, H9c2 TAG inh 12, CXCR6 inh 51*, CXCR6 antag conf 24, EBI2 antag conf 46, EBI2 ag -1 and bGal counter 8.
`O=C1NC[C@H](CCCCN2CCN(Cc3ccccc3)C(=O)C2=O)N(CC2CCCCC2)C1=O` gave EBI2 antag -5 and CXCR6 inh -1.
Screening CS(=O)(=O)c1ccc(-n2nnc3ccccc32)c([N+](=O)[O-])c1 returned APJ antagonist -35, CCR6 antagonist -16, EBI2 antag -4, APJ ag 4 and CXCR6 inh 6.
Cc1ccc(S(=O)(=O)N2CCOC23CCN(C(=O)C(=O)NCCC(C)C)CC3)cc1 was read as APJ antagonist 1, CCR6 antagonist -5, EBI2 antag -8, H9c2 TAG inh -3, APJ ag 0 and CXCR6 inh -1.
`C/C(=N\NC(=O)c1cc(-c2cccs2)nc2ccccc12)c1ccccn1` gave APJ antagonist 39, CCR6 antagonist 29, EBI2 antag 66*, APJ ag -8, CXCR6 inh 45*, CXCR6 antag conf 44*, EBI2 antag conf 48, EBI2 ag -3 and bGal counter -10.
CCOC(=O)C1=C(c2ccccc2)NC(N)=NC1c1ccc(OCc2ccc(C(=O)OC)cc2)cc1 (centres undefined) was read as APJ antagonist 3, CCR6 antagonist 43, EBI2 antag 1, H9c2 TAG inh 19, APJ ag -1, CXCR6 inh 35* and CXCR6 antag conf 23.
For Cc1ccc(Oc2ccccc2NC(=O)CN2C(=O)NC3(CCCC3)C2=O)cc1 the results were APJ antagonist -1, CCR6 antagonist -7, EBI2 antag -5, H9c2 TAG inh 9, APJ ag 1, CXCR6 inh 43* and CXCR6 antag conf 10.
COc1c(O)cccc1[C@H](O)C1CCN(CCc2ccc(F)cc2)CC1 was read as APJ antagonist -11, CCR6 antagonist -7, EBI2 antag -11, H9c2 TAG inh 1, APJ ag 2 and CXCR6 inh 4.
Screening COC(=O)c1c(C(=O)OC)c(-c2ccc(Br)cc2)n2c1CS(=O)C2 (centres undefined) returned APJ antagonist -23, CCR6 antagonist 15, EBI2 antag -18, APJ ag -3 and CXCR6 inh 1.
For COc1ccc(OC)c(/C=C/c2ccc3cccc(O)c3n2)c1 the results were APJ antagonist 38, EBI2 antag 23, APJ ag -7, CXCR6 inh 48* and CXCR6 antag conf 59*.
Screening NS(=O)(=O)c1ccc(-n2nncc2-c2ccco2)cc1 returned APJ antagonist 0, CCR6 antagonist 20, EBI2 antag -3, APJ ag 3 and CXCR6 inh -1.
CCOc1cc(/C=C2\N=C(SC)SC2=O)cc([N+](=O)[O-])c1OC(C)=O was read as APJ antagonist 23, CCR6 antagonist 32, EBI2 antag 2, H9c2 TAG inh -8, APJ ag -5, CXCR6 inh 42* and CXCR6 antag conf 40*.
For C[C@H]1CN(S(=O)C(C)(C)C)[C@@H](CCO)/C1=C\CCO (some centres undefined) the results were CCR6 antagonist -1, EBI2 antag 2, H9c2 TAG inh -8 and CXCR6 inh 10.
COc1ccc(C(=O)N/N=C(\C)c2ccccn2)cc1OC was read as APJ antagonist 76*, CCR6 antagonist 75*, EBI2 antag 58*, H9c2 TAG inh 29, APJ ag -21, CXCR6 inh 51*, CXCR6 antag conf 69*, EBI2 antag conf 84*, EBI2 ag -1 and bGal counter 0.
Screening C[C@H](NC(=O)c1ncn2c1C(=O)NC[C@@H]2C)c1ccccc1 returned EBI2 antag 13, H9c2 TAG inh -3 and CXCR6 inh 8.
COc1ccc(/C=C2/CCC(CN3CCOCC3)C2=O)cc1 (centres undefined) was read as CCR6 antagonist 87*, EBI2 antag 36, H9c2 TAG inh 73*, CXCR6 inh 70* and CXCR6 antag conf 70*.
`Cc1n[nH]c(=S)n(NC(=O)CC(=O)Nn2c(=S)[nH]nc(C)c2=O)c1=O` gave APJ antagonist 10, EBI2 antag 44*, H9c2 TAG inh 10, APJ ag -2, CXCR6 inh 103*, CXCR6 antag conf 115*, EBI2 antag conf 22, EBI2 ag -4 and bGal counter 17*.
O=C1O/C(=C/c2ccccc2)c2ccccc21 was read as APJ antagonist 1, CCR6 antagonist 16, EBI2 antag -1, APJ ag -1 and CXCR6 inh 12.

Screens deposited in PubChem by Sanford-Burnham Center for Chemical Genomics.
